Measured values taken from ChEMBL document CHEMBL1125878, “Aminoalkynyldithianes. A new class of calcium channel blockers” (J Med Chem, 1991).

What was measured:
Type in all cases: functional
Cavia porcellus [1] = species on record: Cavia porcellus; experiment: Antagonism of calcium-induced contractions of guinea pig ileal strips
Summary of the method: (§1)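 Guinea pig ileal strips held at 0.5 g resting tension, equilibrated 60 min, isometric recording. Depolarized with KCl (80 mM) 6 min, then cumulative CaCl2 0.2-8.0 mM; wash, control curve, then curves with three drug concentrations added right after KCl (6 min). Kb = concentration giving 2-fold rightward shift, from EC50 ratios; means of 3-10 experiments ± SE.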

[2] = The compound was tested for inhibition of calcium influx into neuronal (NG108-15) cells; conditions: Mus musculus
Summary of the method: (§2)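 NG108-15 cells, differentiated with dibutyryl cAMP (1.0 mM, 4 days), loaded with Quin 2-AM (100 μM) 1 h at 37 °C, washed. Suspensions (ca. 3 × 10^6 cells) at 37 °C preincubated 1 min with drug, then depolarized with KCl (50 mM); fluorescence ex 339/em 492 nm. IC50 = half-maximal fluorescence decrease, logit analysis; means ± SE.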

Cavia porcellus [3] = species on record: Cavia porcellus; experiment: The compound was tested for antagonism of calcium-induced contractions of guinea pig ileal strips.; summary of the method: as §1
[4] = The compound was tested for inhibition of calcium influx into neuronal (NG108-15) cells.; conditions: Mus musculus; summary of the method: as §2

Row | Compound | Kb (Cavia porcellus [1]) [nM] | other results
1 | CCN(C)CC#CCCC1(C2(O)c3ccccc3Oc3ccccc32)SCCCS1 | 1510 | –
2 | CN(CC#CCCC1(C2(O)c3ccccc3Sc3ccccc32)SCCCS1)CCCc1ccccc1 | 4160 | –
3 | COc1ccc(CCN(C)CC#CCCC(O)(c2ccccc2)C2SCCCS2)cc1OC (stereo not drawn) | 1230 | IC50 [2]: 1800 nM
4 | CN(CC#CCCC1SCCCS1)CCCCc1ccccc1 | 3430 | –
5 | CN(CC#CCCC1SCCCS1)Cc1ccc2ccccc2c1 | 8330 | –
6 | CCN(CC)CC#CCCC1(C2(O)CCCc3ccccc32)SCCCS1 (stereo not drawn) | 830 | –
7 | CN(CC#CCCC1SCCCS1)Cc1ccccc1 | 8020 | –
8 | CCN(CC)CC#CCCCC1(C2(O)c3ccccc3Oc3ccccc32)SCCCS1 | 170 | IC50 [2]: 1000 nM
9 | CCN(CC)CC#CCCC1(C2(O)c3ccccc3CCc3ccccc32)SCCCS1 | 1270 | –
10 | CCCN(CC#CCC1(c2ccccc2)SCCCS1)CCC | 1010 | IC50 [2]: 1700 nM
11 | CCN(CC)CC#CCCCCC1SCCCS1 | > 5000 | –
12 | CCCN(CC#CCCCC1(C2(O)c3ccccc3Oc3ccccc32)SCCCS1)CCC | 470 | –
13 | CCCN(CC#CCCCC1(C2(O)c3ccccc3Sc3ccccc32)SCCCS1)CCC | 770 | –
14 | CCN(C)CC#CCCC1SCCCS1 | – | IC50 [2]: > 10000 nM
15 | CN(CC#CCCC1(C2(O)c3ccccc3Sc3ccccc32)SCCCS1)CCCCc1ccccc1 | 3400 | –
16 | CN(C)CC#CCCC1(C2(O)c3ccccc3Oc3ccccc32)SCCCS1 | 1150 | –
17 | CN(CC#CCCC1(C(O)(c2ccccc2)C2CCCCC2)SCCCS1)CCc1ccccc1 (stereo not drawn) | 3750 | –
18 | CCN(CC)CC#CCC1(c2ccccc2)SCCCS1 | 4270 | IC50 [2]: 6400 nM
19 | OC1(C2(CCC#CCN3CCCCC3)SCCCS2)c2ccccc2Sc2ccc(Cl)cc21 (stereo not drawn) | 6090 | –
20 | CN(CC#CCCC1(C(O)(c2ccccc2)c2ccccc2)SCCCS1)CCc1ccccc1 | 2650 | –
21 | CCN(CC)CC#CCCC1(C(O)(c2ccccc2)C2CCCCC2)SCCCS1 (stereo not drawn) | 1140 | –

Row | Compound | Kb (Cavia porcellus [1]) [nM] | other results
22 | CCN(CC)CC#CCCC1(C(O)(c2ccccc2)C2CCCC2)SCCCS1 (stereo not drawn) | 980 | –
23 | CN(CC#CCCC1(C2(O)c3ccccc3Oc3ccccc32)SCCCS1)CCCc1ccccc1 | 3090 | –
24 | CCN(CC#CCCC1(C2(O)c3ccccc3Oc3ccccc32)SCCCS1)C(C)C | 460 | –
25 | CN(CC#CCCC1SCCCS1)CCc1ccccc1 | 2270 | –
26 | CCN(CC)CC#CCCC1(c2ccccc2)SCCCS1 | 900 | IC50 [2]: 6800 nM
27 | CN(CC#CCCC1(c2ccccc2)SCCCS1)CCc1ccccc1 | 1740 | IC50 [2]: 5400 nM
28 | CN(CC#CCCCC1SCCCS1)CCc1ccccc1 | 4150 | –
29 | CCN(CC)CC#CCCC1(C2(O)CCOc3ccccc32)SCCCS1 (stereo not drawn) | 1940 | –
30 | OC1(C2(CCC#CCN3CCCCC3)SCCCS2)c2ccccc2Oc2ccccc21 | 390 | IC50 [2]: 6400 nM
31 | CCN(CC)CC#CCCC(O)(c1ccccc1)C1SCCCS1 (stereo not drawn) | 6700 | IC50 [2]: 17700 nM
32 | CCN(CC)CC#CCCC1(C2(O)c3ccccc3Oc3ccccc32)SCCCS1 | 160 | IC50 [2]: 2300 nM
33 | OCCN1CCN(CC#CCCC2SCCCS2)CC1 | > 10000 | –
34 | CN(C)CC#CCCC1(C2(O)c3ccccc3Sc3ccc(Cl)cc32)SCCCS1 (stereo not drawn) | 2330 | –
35 | CN(CC#CCCC1(C2(O)c3ccccc3Sc3ccc(Cl)cc32)SCCCS1)CCCc1ccccc1 (stereo not drawn) | > 7000 | –
36 | COc1ccc(CCN(C)CC#CCC2(c3ccccc3)SCCCS2)cc1OC | 1170 | IC50 [2]: 1500 nM
37 | CN(CC#CCCC(O)(c1ccccc1)C1SCCCS1)CCc1ccccc1 (stereo not drawn) | 2250 | IC50 [2]: 1600 nM
38 | CCN(C)CC#CCCC1(C2(O)c3ccccc3Sc3ccccc32)SCCCS1 | 570 | –
39 | OC1(C2(CCC#CCN3CCCCC3)SCCCS2)c2ccccc2Sc2ccccc21 | 3660 | –
40 | COc1ccc(N(C)CC#CCCC2SCCCS2)cc1OC | 2220 | –
41 | CN(CC#CCCC1(C2(O)c3ccccc3Oc3ccccc32)SCCCS1)CCCCc1ccccc1 | 1900 | –
42 | CN(C)CC#CCCC1(C2(O)c3ccccc3Sc3ccccc32)SCCCS1 | 680 | –

Row | Compound | Kb (Cavia porcellus [1]) [nM] | other results
43 | CC(C)N(CC#CCCCC1(C2(O)c3ccccc3Oc3ccccc32)SCCCS1)C(C)C | 200 | IC50 [2]: 4600 nM
44 | CN(CC#CCCC1SCCCS1)CCc1ccc2ccccc2c1 | 4730 | –
45 | CN(CC#CCCCC1SCCCS1)Cc1ccccc1 | 4450 | –
46 | CN(CC#CCCC1(C(O)(c2ccccc2)c2ccccc2)SCCCS1)Cc1ccccc1 | 3170 | –
47 | CCN(C)CC#CCCC1(C2(O)c3ccccc3Sc3ccc(Cl)cc32)SCCCS1 (stereo not drawn) | 2530 | –
48 | CCN(CC)CC#CCCC1(C2(O)c3ccccc3Sc3ccc(Cl)cc32)SCCCS1 (stereo not drawn) | 330 | –
49 | CCCN(CC#CCCCC1SCCCS1)CCC | 7500 | –
50 | CCN(CC)CC#CCCC1(C(c2ccccc2)c2ccccc2)SCCCS1 | 500 | –
51 | CCN(CC)CC#CCCC1(C2(O)c3ccccc3Sc3ccccc32)SCCCS1 | 130 | –
52 | CCN(CC)CC#CCCCCC1(C2(O)c3ccccc3Oc3ccccc32)SCCCS1 | 1740 | –
53 | CCN(CC)CC#CCCC1(Cc2ccccc2)SCCCS1 | 1960 | –
54 | CN(CC#CCCC1SCCCS1)CCCc1ccccc1 | 2980 | –
55 | CN1CCN(CC#CCCC2(C3(O)c4ccccc4Oc4ccccc43)SCCCS2)CC1 | 490 | –
56 | CCN(CC)CC#CCCC1(C2(O)c3ccccc3C=Cc3ccccc32)SCCCS1 | 300 | –
57 | CN(CC#CCCC1SCCCS1)CCc1cccc2ccccc12 | 1520 | –
58 | CN(CC#CCCC1(C(O)(c2ccccc2)c2ccccc2)SCCCS1)CCCc1ccccc1 | 1630 | –
59 | COc1ccc(CCN(C)CC#CCCC(O[Si](C)(C)C)(c2ccccc2)C2SCCCS2)cc1OC (stereo not drawn) | 570 | –
60 | CCN(CC)CC#CCCC1(C(C)(O)c2ccccc2)SCCCS1 (stereo not drawn) | 2510 | –
61 | COc1ccc([C@@H]2Sc3ccccc3N(CCN(C)C)C(=O)[C@@H]2OC(C)=O)cc1 [DILTIAZEM] | – | Kb (Cavia porcellus [3]): 47 nM; IC50 [4]: 14900 nM
62 | CCOC(=O)C1=C(C)NC(C)=C(C(=O)OC)C1c1cccc([N+](=O)[O-])c1 (stereo not drawn) [NITRENDIPINE] | 2 | IC50 [2]: 16 nM
63 | COc1ccc(CCN(C)CCCC(C#N)(c2ccc(OC)c(OC)c2)C(C)C)cc1OC (stereo not drawn) [VERAPAMIL] | 20 | IC50 [2]: 6500 nM
